Experimental data published in ChEMBL document CHEMBL4312005, “Optimization of pyrrolizine-based Schiff bases with 4-thiazolidinone motif: Design, synthesis and investigation of cytotoxicity and anti-inflammatory potency” (Eur J Med Chem, 2020).

Key:
[1] = tested on: Rattus norvegicus; assay: Antiinflammatory activity against albino rats assessed as inhibition of carrageenan-induced paw edema at 15 mg/kg, po measured after 2 hrs relative to control; assay type: functional
Outline: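 Winter carrageenan rat paw oedema model in adult albino rats of both sexes (100-140 g). Compounds given orally before carrageenan injection into the paw. Oedema inhibition % versus untreated control read at 2-4 h post-carrageenan. Significance versus control was tested at P < 0.05, 0.01 and 0.001. Animal work approved by the Umm Al-Qura University pharmacy ethics committee.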

[2] = tested on: Rattus norvegicus; assay: Antiinflammatory activity against albino rats assessed as inhibition of carrageenan-induced paw edema at 15 mg/kg, po measured after 4 hrs relative to control; assay type: functional
Outline: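 Carrageenan rat paw edema (Winter method) in male and female adult albino rats (100-140 g). […] Swelling inhibition expressed as % of control at 2-4 h after carrageenan injection.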

In the case of COc1ccc2c(c1)c(CC(=O)O)c(C)n2C(=O)c1ccc(Cl)cc1 [INDOMETHACIN], the inhibition in vivo at 15 mg/kg [1] is reported as 32.3% and the inhibition in vivo at 15 mg/kg [2] is reported as 56.4%.
